In ChEMBL document CHEMBL1128589, “Novel benzo[b]quinolizinium cations as uncompetitive N-methyl-D-aspartic acid (NMDA) antagonists: the relationship between log D and agonist independent (closed) NMDA channel block” (J Med Chem, 1995):

Assays:
Glutamate NMDA receptor = assay: Affinity against 3[H]TCP binding to N-methyl-D-aspartate glutamate receptor in rat brain membranes; type: cell membranes
[1] = Ratio (closed/open) was determined; type: functional
Procedure, shortened: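 Oocytes injected with forebrain-derived RNA and held 48–72 h at 18–22 °C, then superfused. Open block: current 300 s after NMDA plus inhibitor, normalised to initial NMDA current, expressed as % of NMDA-alone controls, one application per cell. Closed block: 30 min inhibitor with 10 µM 7-chlorokynurenate, 1–2 min wash, then 100 µM NMDA, with 100 µM kainate as internal control. Ratio = closed/open IC50.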

[2] = logD value was determined; type: physicochemical; details: octanol/water
[3] = Inhibitory activity against NMDA open channel block; type: functional
Procedure, shortened: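 Superfused oocytes got a single inhibitor application per cell during NMDA response. Current at 300 s was normalized to the initial NMDA current. Inhibition = (mean control (NMDA alone) − test)/control × 100%.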

[4] = Inhibitory activity against NMDA closed channel block; type: functional
Procedure, shortened: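 Oocytes (stage V-VI, defolliculated with 0.2% collagenase) were held 48-72 h at 18-22 °C in ND96 and superfused at ~4 mL/min. Controls were two 100 µM NMDA pulses 15 min apart. Cells then sat 30 min in 10 µM 7-chlorokynurenate plus inhibitor, were washed 1-2 min and retested with 100 µM NMDA. 100 µM kainate served as internal control. One application per cell.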

[5] = pKa value was determined; type: physicochemical

| Structure (SMILES) | Ki (Glutamate NMDA receptor) [nM] | Ratio [1] | logD [2] | IC50 [3] [nM] | IC50 [4] [nM] | pKa [5] |
| --- | --- | --- | --- | --- | --- | --- |
| N#CC12CC(c3ccoc3)(c3ccoc3)C(c3ccccc31)c1cccc[n+]12 (racemic) | 10 | – | – | – | – | – |
| c1ccc(C2(c3ccccc3)CC3c4ccccc4C2c2cccc[n+]23)cc1 (racemic) | – | 564 | -2.54 | 32 | 18100 | 11.7 |
| Oc1cccc2[n+]1C1CC(c3ccoc3)(c3ccoc3)C2c2ccccc21 (racemic) | 3780 | – | – | – | – | – |
| COc1ccc[n+]2c1C1c3ccccc3C2CC1(c1ccoc1)c1ccoc1 (racemic) | 19 | – | – | – | – | – |
| O=S(=O)([O-])c1cccc2c1C1c3cccc[n+]3C2CC1(c1ccoc1)c1ccoc1 (racemic) | > 10000 | – | – | – | – | – |
| Fc1ccc2c(c1)C1c3cccc[n+]3C2CC1(c1ccoc1)c1ccoc1 (racemic) | 3.6 | – | 0.75 | – | – | – |
| c1ccc2c(c1)C1CC(c3ccoc3)(c3ccoc3)C2c2c3ccccc3cc[n+]21 (racemic) | 19 | – | – | – | – | – |
| COC(=O)C12CC(c3ccoc3)(c3ccoc3)C(c3ccccc31)c1cccc[n+]12 (racemic) | 39 | – | – | – | – | – |
| Clc1cccc2[n+]1C1CC(c3ccoc3)(c3ccoc3)C2c2ccccc21 (racemic) | 633 | – | – | – | – | – |
| O=C(O)c1ccc2c(c1)C1c3cccc[n+]3C2CC1(c1ccoc1)c1ccoc1 (racemic) | > 10000 | – | 1.76 | – | – | – |
| Oc1cccc2c1C1c3cccc[n+]3C2CC1(c1ccccc1)c1ccccc1 (racemic) | 12 | – | 1.75 | – | – | – |
| CCOC1(OCC)C2c3ccccc3C([n+]3ccccc32)C1(C)C (racemic) | – | 527 | – | 27 | 14200 | 12.2 |
| c1ccc(C2(N3CCCCC3)CCCCC2)cc1 [PHENCYCLIDINE] | – | 1.7 | – | 270 | 450 | 9.97 |
| Oc1ccc[n+]2c1C1c3ccccc3C2CC1(c1ccoc1)c1ccoc1 (racemic) | 294 | 44.6 | 1.66 | 557 | 24800 | 4.88 |
| OCc1cccc2c1C1c3cccc[n+]3C2CC1(c1ccoc1)c1ccoc1 (racemic) | 159 | – | – | – | – | – |
| Oc1ccc2[n+](c1)C1CC(c3ccoc3)(c3ccoc3)C2c2ccccc21 (racemic) | 1530 | – | – | – | – | – |
| Oc1ccc2c(c1)C1c3cccc[n+]3C2CC1(c1ccoc1)c1ccoc1 (racemic) | 2.1 | 142 | 0.32 | 7.3 | 1030 | 8.8 |
| c1ccc2c(c1)C1CC(c3ccoc3)(c3ccoc3)C2c2cccc[n+]21 (racemic) | 2 | – | – | – | – | – |
| COc1cc(OC)c2c(c1)C1CC(c3ccoc3)(c3ccoc3)C2c2cccc[n+]21 (racemic) | 3790 | – | – | – | – | – |
| Oc1c(Cl)ccc2c1C1c3cccc[n+]3C2CC1(c1ccoc1)c1ccoc1 (racemic) | 24 | – | -0.99 | – | – | – |
| Oc1cccc2c1C1c3cccc[n+]3C2CC1(c1ccoc1)c1ccoc1 (racemic) | 1.8 | 422 | -0.81 | 9.13 | 3860 | 8.6 |
| Oc1ccc2c(c1)C1CC(c3ccoc3)(c3ccoc3)C2c2cccc[n+]21 (racemic) | 29 | – | – | – | – | – |
| Brc1ccc(Br)c2c1C1CC(c3ccoc3)(c3ccoc3)C2c2cccc[n+]21 (racemic) | 345 | – | – | – | – | – |
| COc1cccc2c1C1c3cccc[n+]3C2CC1(c1ccoc1)c1ccoc1 (racemic) | 6 | – | -3.66 | – | – | – |
| Oc1cc(O)c2c(c1)C1CC(c3ccoc3)(c3ccoc3)C2c2cccc[n+]21 (racemic) | 125 | – | – | – | – | – |
| CCCCCCCCOc1cccc2c1C1c3cccc[n+]3C2CC1(c1ccoc1)c1ccoc1 (racemic) | 3380 | – | – | – | – | – |
| COc1c(Cl)ccc2c1C1c3cccc[n+]3C2CC1(c1ccoc1)c1ccoc1 (racemic) | 64 | – | – | – | – | – |
| CC12CC(c3ccoc3)(c3ccoc3)C(c3ccccc31)c1cccc[n+]12 (racemic) | 1.2 | – | – | – | – | – |
| C[C@]12N[C@H](Cc3ccccc31)c1ccccc12 [DIZOCILPINE] | – | 1.6 | – | 23 | 40 | 5.81 |
